Assays:
J89 cells = assay: MTT cytotoxicity/proliferation assay in J89 cells; type: cell-based; conditions: 24 h, at concentrations used to induce LTR expression
How it was run: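 Cells were washed in PBS and incubated 24 h across a range of inhibitor concentrations, then assayed with an MTT proliferation kit. Percent proliferating cells was calculated relative to cells in drug-free medium. Run in triplicate.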

HIV LTR in J89 cells = assay: LTR-driven GFP expression in J89 cells by flow cytometry; type: cell-based; conditions: overnight incubation with HDACi
How it was run: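 Latently infected Jurkat line carrying EGFP as a reporter of Tat-driven HIV LTR expression, grown in RPMI 1640 with 10% FBS at 37°C, 5% CO2. Cells were PBS-washed, exposed overnight to inhibitor, then fixed in PBS with 2% paraformaldehyde. Live cells were gated, with two-parameter analysis to separate GFP from background. From 10 000 events, %GFP+ was reported as mean ± SE of three independent experiments.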

[1] = test system: latent HIV in resting CD4+ T cells; conditions: cited from earlier work
[2] = test system: latent HIV in resting CD4+ T cells; type: cell-based, HIV-1; conditions: resting CD4+ T cells of aviremic patients on ART, 24 h exposure, compared to PHA
How it was run: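 Resting CD4+ T cells came from leukapheresis by negative selection, from patients with plasma RNA <50 copies/ml. Cells were plated at 2.5, 0.5 or 0.1 million per well and exposed to drug for 24 h. PHA comparator: 1 µg/ml PHA-L, five-fold irradiated allogeneic PBMCs and 20 U/ml IL-2. Cells were then washed and co-cultured with CD8-depleted PBMC. p24 ELISA was read on days 15 and 19, and IUPM derived by maximum likelihood.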

HDACs = conditions: HDAC isoforms inhibited; cited from earlier work

Row | SMILES | cell proliferation (MTT) (J89 cells) | LTR activation (LTR-driven GFP expression) (HIV LTR in J89 cells) | viral outgrowth from resting CD4+ T cells of aviremic HIV-infected individuals on ART [1] | induction of virus outgrowth (recovery of replication-competent HIV) [2] | Selectivity (HDACs)
1 | CCCC(CCC)C(=O)O [VPA, valproic acid] | did not perturb cell proliferation | effectively induced LTR expression | induce viral outgrowth | effective at inducing virus | –
2 | O=C(CCCCCCC(=O)Nc1ccccc1)NO [SAHA, suberoylanilide hydroxamic acid] | – | – | induce viral outgrowth | – | –
3 | CCC(=O)CCCCC[C@@H]1NC(=O)[C@H]2CCCCN2C(=O)[C@H]([C@@H](C)CC)NC(=O)[C@H](Cc2cn(OC)c3ccccc23)NC1=O [Apicidin, apicidin] | slightly antiproliferative | induced LTR activation | – | suboptimal | HDAC1, 2, 3

Source: PMC3809117 (AIDS (London, England), 2009)
